From ChEMBL document CHEMBL2062469, “1-(2-Mercaptobenzenesulfonyl)-3-hydroxyguanidines--novel potent antiproliferatives, synthesis and in vitro biological activity” (2012) come the findings set out here.

The term GI50 denotes the concentration at which growth is held to half of that of the control.

What all share (format): functional
Assay [1] concerns UO-31. In words: Cytostatic activity against human UO31 cells. The procedure, abridged: (§1)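 Human tumour cell lines from the NCI-60 panel, tested at the US National Cancer Institute under the NIH Developmental Therapeutics Program protocol. A single-dose prescreen at 10 µM came first. Selected compounds then went to a 5-dose assay, which gave GI50 and TGI values in µM.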
For assay [2], the system named is SF-268. In words: Cytostatic activity against human SF268 cells. The essentials: (§2)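 NCI-60 human tumor cell line screen run by the US National Cancer Institute under the NIH Developmental Therapeutics Program protocol. A single-dose prescreen at 10 µM came first. Selected compounds then went into the 5-dose assay. Cytostatic activity is reported as GI50 (µM).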

In assay [3] the test system is OVCAR-3. In words: Cytostatic activity against human OVCAR3 cells. The procedure, abridged: as §2
The test system of assay [4] is NCI-H522. Kind of assay: Cytostatic activity against human NCI-H522 cells. The procedure, abridged:
as §2

In assay [5] the test system is UACC-257. Kind of assay: Cytostatic activity against human UACC257 cells. The procedure, abridged:
as §1

The test system of assay [6] is HT-29. Kind of assay: Cytostatic activity against human HT-29 cells. The procedure, abridged: as §2
Assay [7] has as its system Hs-578T. Kind of assay: Cytostatic activity against human Hs 578T cells. The procedure, abridged: as §2
Assay [8] relates to IGROV-1. Kind of assay: Cytostatic activity against human IGROV1 cells. The procedure, abridged: as §2
For assay [9], the system named is UACC-62. Kind of assay: Cytostatic activity against human UACC62 cells. The procedure, abridged: as §1
The test system of assay [10] is Malme-3M. In words: Cytostatic activity against human MALME-3M cells. The procedure, abridged:
as §2

Assay [11] deals with M14. In words: Cytostatic activity against human M14 cells. The essentials: as §2
For assay [12], the system named is NCI-H460. In words: Cytostatic activity against human NCI-H460 cells. The procedure, abridged: as §2
Assay [13] deals with SNB-75. In words: Cytostatic activity against human SNB75 cells. The procedure, abridged: as §1
Assay [14] relates to MDA-MB-435. In words: Cytostatic activity against human MDA-MB-435 cells. The essentials:
as §2

Assay [15] deals with U-251. Kind of assay: Cytostatic activity against human U251 cells. The essentials: as §1
Assay [16] concerns MDA-MB-231. In words: Cytostatic activity against human MDA-MB-231/ATCC cells. The procedure, abridged:
as §2

On to `N=C(NO)NS(=O)(=O)c1cc(-c2nc(-c3ccccc3)no2)c(Cl)cc1SCc1ccc2c(c1)OCO2`, for which the GI50 is 1.66 µM in assay [1]; 1910 nM in assay [2]; 1700 nM in assay [3]; 1290 nM in assay [4]; 2 µM in assay [5]; 2000 nM in assay [6]. Besides, the GI50 in [7] was 2.63 µM; in assay [8], 2.57 µM; in assay [9], 1820 nM; in assay [10], 2.19 µM; in assay [11], 1910 nM; in assay [12], 2040 nM. In addition, the GI50 in assay [13] stood at 1550 nM.

With `N=C(NO)NS(=O)(=O)c1cc(-c2nc(-c3ccc(Cl)cc3)cs2)c(Cl)cc1SCc1ccc2c(c1)OCO2`, the GI50 worked out at 3890 nM in assay [14]; 6460 nM in assay [2]; 11.2 µM in assay [15]; 12.6 µM in assay [16]; 25.1 µM in assay [8]; 7760 nM in [9].

As to `COc1cc(CSc2cc(Cl)c(-c3nc(-c4ccc(Cl)cc4)no3)cc2S(=O)(=O)NC(=N)NO)cc(OC)c1OC`, the GI50 in assay [1] was determined as 3.16 µM; in [2], 2950 nM; in assay [3], 1910 nM; in assay [4], 2140 nM; in [5] it was 9.33 µM; in assay [6], 2950 nM. In addition, the GI50 is 4.17 µM in assay [7]; 3.8 µM in assay [8]; 1950 nM in [9]; 7.76 µM in assay [10]; 2190 nM in assay [11]; 2240 nM in assay [12]. In assay [13], this molecule displayed a GI50 of 2950 nM.

Turning to `N=C(NO)NS(=O)(=O)c1cc(-c2nc(-c3ccc(Cl)cc3)no2)c(Cl)cc1SCc1ccc2c(c1)OCO2`, the GI50 was 1.91 µM in [1]; 1820 nM in [2]; 1700 nM in assay [3]; 1020 nM in assay [4]; 1.91 µM in [5]; 1820 nM in assay [6]. The GI50 was 2.69 µM in [7]; 2.14 µM in assay [8]; 1700 nM in assay [9]; 2.63 µM in [10]; 1860 nM in assay [11]; 2140 nM in assay [12]. This molecule came in with a GI50 in assay [13] of 1740 nM.

For `COc1cc(CSc2cc(Cl)c(-c3nnc(-c4ccc(Cl)cc4)s3)cc2S(=O)(=O)NC(=N)NO)cc(OC)c1OC`, the GI50 in assay [1] worked out at 44.7 µM; in [2], 9550 nM; in assay [3], 10200 nM; in assay [4] it was 8910 nM; in [5] it was 26.3 µM; in assay [6], 6760 nM. Further, the GI50 in assay [7] was 8.13 µM; in assay [8], 58.9 µM; in assay [9], 16200 nM; in [10] it was 97.7 µM; in [11], 40700 nM; in assay [12], 34700 nM. The molecule also showed a GI50 in assay [13] of 25700 nM.

For the molecule `COc1cc(CSc2cc(Cl)c(-c3nnc(-c4ccccc4)s3)cc2S(=O)(=O)NC(=N)NO)cc(OC)c1OC`, the GI50 in assay [1] was determined as 3.98 µM; in assay [2], 2400 nM; in assay [3] it was 2190 nM; in assay [4], 2040 nM; in assay [5] it was 6.03 µM; in [6], 4170 nM. In addition, the GI50 in assay [7] is 3.31 µM; in assay [8], 3.72 µM; in [9], 3240 nM; in assay [10] it was 3.09 µM; in [11], 4070 nM; in assay [12], 3240 nM. In assay [13], it took 1860 nM to inhibit growth by half (GI50).

`N=C(NO)NS(=O)(=O)c1cc(-c2nc(-c3ccccc3)cs2)c(Cl)cc1SCc1ccc2c(c1)OCO2`: the GI50 in assay [14] turned out to be 2000 nM; in assay [2], 1860 nM; in [15] it was 1.95 µM; in [16], 2.34 µM; in assay [8], 2.82 µM; in [9], 2140 nM.

With `N=C(NO)NS(=O)(=O)c1cc(-c2nnc(-c3ccc(Cl)cc3)s2)c(Cl)cc1SCc1ccc2c(c1)OCO2`, the GI50 in [1] was 3.72 µM; in assay [14] it was 2630 nM; in assay [2] it was 2040 nM; in [3], 1620 nM; in assay [4] it was 1860 nM; in assay [5], 3.55 µM. Also, the GI50 in assay [15] was 10.7 µM; in assay [6], 2290 nM; in [7], 2.4 µM; in assay [16], 5.13 µM; in [8] it was 3.47 µM; in assay [9], 2140 nM. The GI50 came out at 2.24 µM in assay [10], 2140 nM in assay [11], 2340 nM in assay [12] and 1780 nM in [13].

Consider `COc1cc(CSc2cc(Cl)c(-c3nc(-c4ccccc4)no3)cc2S(=O)(=O)NC(=N)NO)cc(OC)c1OC`, for which the GI50 in [1] worked out at 4.47 µM; in assay [2], 6920 nM; in assay [3], 4790 nM; in assay [4], 3800 nM; in [5] it was 13.2 µM; in assay [6], 7240 nM. The GI50 in assay [7] is 7.41 µM; in [8], 5.62 µM; in [9], 3090 nM; in assay [10] it was 13.5 µM; in assay [11], 6610 nM; in [12] it was 4370 nM. Moreover, halving of growth in assay [13] (GI50) required 3980 nM.
